Experimental data from ChEMBL document CHEMBL4311947, “Discovery of Novel Naphthylphenylketone and Naphthylphenylamine Derivatives as Cell Division Cycle 25B (CDC25B) Phosphatase Inhibitors: Design, Synthesis, Inhibition Mechanism, and in Vitro Efficacy against Melanoma Cell Lines” (J Med Chem, 2019).
Active and inactive are the calls of the source. The rule behind the calls is not given here.

Key:
A-375 [1] = assay: Induction of cell cycle arrest in human A375 cells assessed as increase in accumulation at G2/M phase at 10 uM after 16 hrs by propidium iodide staining based flow cytometric method; type: functional
Method in brief: (§1)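 Seeded at 3×10^5 cells/well for 24 h at 37°C, then exposed to 10 µM inhibitor or 0.5% (v/v) DMSO for 8 or 16 h. Trypsin-harvested, fixed in cold 70% ethanol at -20°C for 1 h, stained 30 min at 4°C with 50 µg/mL PI in non-lysis solution. Phase distribution (sub-G1, G0/G1, S, G2/M) read by FACScan; triplicate experiments, mean ± SE.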

A2058 [2] = assay: Induction of cell cycle arrest in human A2058 cells assessed as increase in accumulation at subG1 phase at 10 uM after 16 hrs by propidium iodide staining based flow cytometric method; type: functional; method in brief: as §1
A2058 [3] = assay: Induction of cell cycle arrest in human A2058 cells assessed as decrease in accumulation at G0/G1 phase at 10 uM after 16 hrs by propidium iodide staining based flow cytometric method; type: functional; method in brief: as §1
A-375 [4] = assay: Induction of cell cycle arrest in human A375 cells assessed as increase in accumulation at G2/M phase at 10 uM after 8 hrs by propidium iodide staining based flow cytometric method; type: functional; method in brief: as §1
A-375 [5] = assay: Induction of cell cycle arrest in human A375 cells assessed as decrease in accumulation at G0/G1 phase at 10 uM after 8 hrs by propidium iodide staining based flow cytometric method; type: functional; method in brief: as §1
A2058 [6] = assay: Induction of cell cycle arrest in human A2058 cells assessed as decrease in accumulation at G0/G1 phase at 10 uM after 8 hrs by propidium iodide staining based flow cytometric method; type: functional; method in brief: as §1
hTERT-BJ = assay: Cytotoxicity against human BJ-5ta cells at 10 uM measured up to 72 hrs by MTT assay; type: cell-based
Method in brief: (§2)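 Cells seeded at 4×10^4/well, treated 24 h after plating with inhibitor or 0.5% (v/v) DMSO vehicle for 24, 48 or 72 h. MTT added, 3 h at 37°C under 5% CO2, formazan solubilised, absorbance at 570 nm. Viability in arbitrary units, mean ± SE of at least three independent experiments versus control. Cells grown in DMEM/10% FBS at 37°C, 5% CO2; BJ-5ta cultured in 4:1 DMEM/Medium 199 with hygromycin B.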

A2058 [7] = assay: Cytotoxicity against human A2058 cells at 50 uM after 48 hrs by MTT assay; type: functional, cell-based; method in brief: as §2
[8] = biological target: T1, M-phase inducer phosphatase 2 (Homo sapiens) (UniProt P30305); assay: Inhibition of N-terminal His6-tagged human CDC25B (377 to 550 residues) expressed in Escherichia coli BL21(DE3) cells at 10 uM by spectrofluorimetric analysis
T1 sequence (whole entry): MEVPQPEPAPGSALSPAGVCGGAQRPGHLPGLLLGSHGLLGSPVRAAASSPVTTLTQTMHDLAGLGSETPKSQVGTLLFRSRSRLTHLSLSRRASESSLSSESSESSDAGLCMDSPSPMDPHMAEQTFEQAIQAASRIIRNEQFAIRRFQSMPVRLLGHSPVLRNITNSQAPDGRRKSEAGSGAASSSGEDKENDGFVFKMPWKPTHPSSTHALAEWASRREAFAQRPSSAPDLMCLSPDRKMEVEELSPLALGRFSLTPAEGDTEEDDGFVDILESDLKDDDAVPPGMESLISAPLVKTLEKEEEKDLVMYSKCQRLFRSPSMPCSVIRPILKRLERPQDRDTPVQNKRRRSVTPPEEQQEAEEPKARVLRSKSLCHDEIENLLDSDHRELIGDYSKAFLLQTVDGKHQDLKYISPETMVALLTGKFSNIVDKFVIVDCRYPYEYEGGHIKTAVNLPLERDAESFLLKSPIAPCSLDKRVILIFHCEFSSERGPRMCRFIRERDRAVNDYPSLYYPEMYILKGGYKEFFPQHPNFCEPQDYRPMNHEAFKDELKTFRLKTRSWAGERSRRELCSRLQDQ

[9] = biological target: T2, M-phase inducer phosphatase 3 (Homo sapiens, UniProt P30307); assay: Inhibition of N-terminal His6-tagged human CDC25C (280 to 454 residues) expressed in Escherichia coli BL21(DE3) cells using OMFP as substrate by double reciprocal Lineweaver-Burk plot analysis
T2 sequence (P30307 whole entry): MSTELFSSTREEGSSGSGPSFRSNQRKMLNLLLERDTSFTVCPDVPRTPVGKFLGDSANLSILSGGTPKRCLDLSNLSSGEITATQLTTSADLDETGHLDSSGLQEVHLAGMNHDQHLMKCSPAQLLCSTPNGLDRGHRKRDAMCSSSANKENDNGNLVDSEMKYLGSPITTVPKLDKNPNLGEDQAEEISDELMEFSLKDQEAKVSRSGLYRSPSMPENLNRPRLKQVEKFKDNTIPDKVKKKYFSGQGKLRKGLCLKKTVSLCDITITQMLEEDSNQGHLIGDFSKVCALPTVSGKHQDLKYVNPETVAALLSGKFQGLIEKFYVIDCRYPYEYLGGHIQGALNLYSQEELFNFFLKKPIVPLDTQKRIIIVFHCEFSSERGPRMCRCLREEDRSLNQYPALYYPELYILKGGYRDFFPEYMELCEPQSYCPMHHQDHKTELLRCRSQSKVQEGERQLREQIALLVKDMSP
Method in brief: (§3)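 Recombinant CDC25 form (15–25 nM) in 20 mM Tris-HCl pH 7.8, 0.5 mM TCEP, 1% (v/v) DMSO, with or without inhibitor. Reaction started with 0.5–25 µM OMFP; O-methylfluorescein formation followed continuously at 30°C (ex 485/em 530 nm). Initial rates (AU/min) analysed in Lineweaver-Burk plots for Vmax, KM and mechanism; Ki averaged from at least three independent experiments, only roughly estimated for mixed inhibition.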

[10] = biological target: T3, M-phase inducer phosphatase 1 (Homo sapiens, UniProt P30304); assay: Inhibition of N-terminal His6-tagged human CDC25A (336 to 508 residues) expressed in Escherichia coli BL21(DE3) cells using OMFP as substrate by double reciprocal Lineweaver-Burk plot analysis; method in brief: as §3
T3 sequence (P30304 whole entry): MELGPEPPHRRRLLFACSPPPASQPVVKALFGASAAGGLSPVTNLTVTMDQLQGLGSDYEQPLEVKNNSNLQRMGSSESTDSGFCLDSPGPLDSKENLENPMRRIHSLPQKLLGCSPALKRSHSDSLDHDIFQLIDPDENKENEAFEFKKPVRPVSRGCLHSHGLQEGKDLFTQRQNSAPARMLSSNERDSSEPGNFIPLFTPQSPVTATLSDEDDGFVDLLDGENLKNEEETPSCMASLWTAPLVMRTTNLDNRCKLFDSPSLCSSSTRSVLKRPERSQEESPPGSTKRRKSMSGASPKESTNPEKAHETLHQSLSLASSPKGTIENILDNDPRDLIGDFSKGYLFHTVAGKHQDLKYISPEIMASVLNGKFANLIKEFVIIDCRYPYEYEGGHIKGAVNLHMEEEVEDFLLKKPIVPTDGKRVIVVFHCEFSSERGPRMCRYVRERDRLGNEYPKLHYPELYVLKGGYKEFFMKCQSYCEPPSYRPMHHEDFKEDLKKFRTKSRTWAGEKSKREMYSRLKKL

inhibition [8]: inactive
Ki [9]: 1900 nM
Ki [10]: 3000 nM
Structure (SMILES): CCOC(=O)c1cccc(Nc2cc(OC)cc3ccccc23)c1
Activity (A-375 [1]): inactive
Activity (A2058 [2]): inactive
Activity (A2058 [3]): Active
Activity (A-375 [4]): Active
Activity (A-375 [5]): Active
Activity (A2058 [6]): Active
Activity (hTERT-BJ): Non-Toxic
Activity (A2058 [7]): Active
